Experimental data reported in ChEMBL document CHEMBL4406806, “Design, Synthesis, and Characterization of Ogerin-Based Positive Allosteric Modulators for G Protein-Coupled Receptor 68 (GPR68)” (J Med Chem, 2019).
Activity calls are given as the source filed them. No cut-off for these calls is given here.

Key:
[1] = molecular target: G-protein coupled receptor 68 (Homo sapiens) (UniProt Q15743); experiment: (§1) Positive allosteric modulation of human GPR68 expressed in HEK293T cells co-expressing Gs assessed as stimulation of proton-mediated cAMP production by measuring allosteric affinity cooperativity in HBSS buffer containing pH 6.8 to 8.2 HEPES/pH 8.3 to 8.6 TAPS measured after 20 to 30 mins in presence of PDE inhibitor Ro 20-1724 by luciferase-glo reporter gene assay; assay type: functional, cell-based
Summary of the method: (§2)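 Transient co-transfection of HEK293T with receptor and GloSensor plasmids using PEI, overnight, then replated in DMEM + 1% dFBS for 6–24 h. Luciferin 3.5 mM loaded for 1 h at 37 °C in HBSS/20 mM TAPS, pH 8.40. Proton series: Ca/Mg-free HBSS with MES (pH 5.60–6.70), HEPES (6.80–8.20) or TAPS (8.30–8.60), plus 10 μM Ro 20-1724. BSA 1 mg/mL added where solubility required. Luminescence read at 20–30 min. At least six 16-point proton curves across modulator concentrations, quadruplicate, ≥3 independent assays.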

[2] = molecular target: G-protein coupled receptor 68 (Homo sapiens) (UniProt Q15743); experiment: Positive allosteric modulation of human GPR68 expressed in HEK293T cells co-expressing Gs assessed as stimulation of proton-mediated cAMP production by measuring allosteric binding affinity in HBSS buffer containing pH 6.8 to 8.2 HEPES/pH 8.3 to 8.6 TAPS measured after 20 to 30 mins in presence of PDE inhibitor Ro 20-1724 by luciferase-glo reporter gene assay; assay type: functional, cell-based; summary of the method: as §2
[3] = molecular target: G-protein coupled receptor 68 (Homo sapiens) (UniProt Q15743); experiment: as §1, with “index” for “affinity cooperativity”; assay type: functional, cell-based; summary of the method: as §2
[4] = molecular target: G-protein coupled receptor 68 (Homo sapiens) (UniProt Q15743); experiment: as §1, with “efficacy” for “allosteric affinity”; assay type: functional, cell-based; summary of the method: as §2
[5] = molecular target: G-protein coupled receptor 68 (Mus musculus) (UniProt Q8BFQ3); experiment: as §1, with “mouse” for “human”; assay type: functional, cell-based
Summary of the method: (§3)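 α, β and KB obtained by fitting proton responses with and without modulator to the standard allosteric operational model. Overall index is log(αβ/KB). Values are mean ± SEM from ≥3 independent assays, each run in triplicate or quadruplicate.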

[6] = molecular target: G-protein coupled receptor 68 (Mus musculus) (UniProt Q8BFQ3); experiment: as §1, with “mouse” for “human”, “efficacy” for “allosteric affinity”; assay type: functional, cell-based; summary of the method: as §3
[7] = molecular target: G-protein coupled receptor 68 (Mus musculus) (UniProt Q8BFQ3); experiment: as §1, with “mouse” for “human”, “index” for “affinity cooperativity”; assay type: functional, cell-based; summary of the method: as §3
[8] = molecular target: G-protein coupled receptor 68 (Homo sapiens) (UniProt Q15743); experiment: as §1, with “production” for “production by measuring allosteric affinity cooperativity”; assay type: functional, cell-based; summary of the method: as §2
[9] = molecular target: G-prodeshotein coupled receptor 4 (Homo sapiens) (UniProt P46093); experiment: as §1, with “GPR4” for “GPR68”, “production” for “production by measuring allosteric affinity cooperativity”; assay type: functional, cell-based; summary of the method: as §2
[10] = molecular target: G-protein coupled receptor 65 (Homo sapiens) (UniProt Q8IYL9); experiment: as §1, with “GPR65” for “GPR68”, “production” for “production by measuring allosteric affinity cooperativity”; assay type: functional, cell-based; summary of the method: as §2
[11] = molecular target: G-prodeshotein coupled receptor 4 (Homo sapiens) (UniProt P46093); experiment: as §1, with “GPR4” for “GPR68”, “at higher concentration” for “by measuring allosteric affinity cooperativity”; assay type: functional, cell-based; summary of the method: as §2
[12] = molecular target: G-protein coupled receptor 65 (Homo sapiens) (UniProt Q8IYL9); experiment: as §1, with “GPR65” for “GPR68”, “at higher concentration” for “by measuring allosteric affinity cooperativity”; assay type: functional, cell-based; summary of the method: as §2
[13] = molecular target: T1, 5-hydroxytryptamine receptor 2B (Homo sapiens, UniProt P41595); experiment: Displacement of [3H]LSD from recombinant human 5HT2B stably expressed in HEK cell membranes incubated for 90 mins under dark condition by microbeta scintillation counting analysis
[14] = molecular target: T1, 5-hydroxytryptamine receptor 2B; experiment: Agonist activity at human 5HT2B receptor expressed in Flp-In-HEK cells co-expressing Gq assessed as stimulation of calcium mobilization measured for 2 mins by fluo-4 calcium dye-based FLIPR assay; assay type: functional, cell-based
Summary of the method: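 HEK293 cells stably expressing 5-HT2B, seeded overnight (16–20 h) on poly-L-Lys in DMEM + 1% dFBS. Fluo-4 Direct dye loaded for 1 h at 37 °C in HBSS/20 mM HEPES/2.5 mM probenecid, pH 7.40. Drug diluted in buffer with 1 mg/mL BSA and 0.1 mg/mL ascorbic acid. Fluorescence read for 2 min; peak fold of basal within the first minute.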

[15] = molecular target: T1, 5-hydroxytryptamine receptor 2B; experiment: Antagonist activity at human 5HT2B receptor expressed in Flp-In-HEK cells co-expressing Gq assessed as inhibition of 5HT-induced stimulation of calcium mobilization preincubated for 10 mins followed by 5HT addition by fluo-4 calcium dye-based FLIPR assay; assay type: functional, cell-based
[16] = molecular target: T2, Atypical chemokine receptor 3 (Homo sapiens, UniProt P25106); experiment: Agonist activity at human ACKR3 expressed in HTLA cells assessed as stimulation of beta-arrestin recruitment at 1 uM incubated for 16 to 20 hrs by bright-glo luminescence assay; assay type: cell-based
[17] = molecular target: T2, Atypical chemokine receptor 3; experiment: Agonist activity at human ACKR3 expressed in HTLA cells assessed as stimulation of beta-arrestin recruitment incubated for 16 to 20 hrs by bright-glo luminescence assay; assay type: cell-based
Summary of the method: (§4)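 Tango arrestin assay in HTLA cells transfected with receptor DNA overnight in DMEM + 10% FBS, then replated on poly-L-Lys in DMEM + 1% dFBS. Drugs added 6 h later and incubated overnight (16–20 h). Medium removed, Bright-Glo added, luminescence counted.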

[18] = molecular target: T3, Melatonin receptor type 1A (Homo sapiens, UniProt P48039); experiment: Agonist activity at human MT1 receptor expressed in HTLA cells assessed as stimulation of beta-arrestin recruitment at 1 uM incubated for 16 to 20 hrs by bright-glo luminescence assay; assay type: cell-based
[19] = molecular target: T4, Melatonin receptor type 1B (Homo sapiens) (UniProt P49286); experiment: Agonist activity at human MT2 receptor expressed in HTLA cells assessed as stimulation of beta-arrestin recruitment at 1 uM incubated for 16 to 20 hrs by bright-glo luminescence assay; assay type: cell-based
T4 sequence (whole entry): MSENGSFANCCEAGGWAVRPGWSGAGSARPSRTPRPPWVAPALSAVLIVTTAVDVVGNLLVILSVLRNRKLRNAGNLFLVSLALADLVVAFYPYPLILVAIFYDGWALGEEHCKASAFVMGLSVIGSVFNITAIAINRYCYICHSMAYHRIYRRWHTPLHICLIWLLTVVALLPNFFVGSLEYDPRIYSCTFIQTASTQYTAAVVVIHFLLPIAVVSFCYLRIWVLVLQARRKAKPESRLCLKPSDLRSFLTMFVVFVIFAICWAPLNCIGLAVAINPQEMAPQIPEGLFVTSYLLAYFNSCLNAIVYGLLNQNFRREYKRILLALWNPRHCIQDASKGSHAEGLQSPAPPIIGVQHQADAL

[20] = molecular target: T3, Melatonin receptor type 1A; experiment: Agonist activity at human MT1 receptor expressed in HTLA cells assessed as stimulation of beta-arrestin recruitment incubated for 16 to 20 hrs by bright-glo luminescence assay; assay type: cell-based; summary of the method: as §4
[21] = molecular target: T5, Melatonin receptor type 1B (Homo sapiens, UniProt P49286); experiment: Agonist activity at human MT2 receptor expressed in HTLA cells assessed as stimulation of beta-arrestin recruitment incubated for 16 to 20 hrs by bright-glo luminescence assay; assay type: cell-based; summary of the method: as §4
T5 sequence (P49286 whole entry): T4 sequence (whole entry)

[22] = molecular target: T4, Melatonin receptor type 1B (Homo sapiens); experiment: Agonist activity at human MT2 receptor expressed in HTLA cells assessed as stimulation of beta-arrestin recruitment incubated for 16 to 20 hrs by bright-glo luminescence assay relative to control; assay type: cell-based; summary of the method: as §4
[23] = Drug uptake in Swiss albino mouse plasma at 25 mg/kg, ip administered as single dose measured after 0.5 hrs; assay type: ADME, organism-based
[24] = Drug uptake in Swiss albino mouse brain at 25 mg/kg, ip administered as single dose measured after 0.5 hrs; assay type: ADME, organism-based; settings: read-out: Drug uptake
[25] = Drug uptake in Swiss albino mouse plasma at 25 mg/kg, ip administered as single dose measured up to 2 hrs; assay type: ADME, organism-based; settings: in vivo
[26] = Drug uptake in Swiss albino mouse brain at 25 mg/kg, ip administered as single dose measured up to 2 hrs; assay type: ADME, organism-based; settings: in vivo
[27] = Toxicity in Swiss albino mouse assessed as effect on clinical parameter at 25 mg/kg, ip administered as single dose; assay type: organism-based; settings: in vivo

T2 sequence (P25106 whole entry): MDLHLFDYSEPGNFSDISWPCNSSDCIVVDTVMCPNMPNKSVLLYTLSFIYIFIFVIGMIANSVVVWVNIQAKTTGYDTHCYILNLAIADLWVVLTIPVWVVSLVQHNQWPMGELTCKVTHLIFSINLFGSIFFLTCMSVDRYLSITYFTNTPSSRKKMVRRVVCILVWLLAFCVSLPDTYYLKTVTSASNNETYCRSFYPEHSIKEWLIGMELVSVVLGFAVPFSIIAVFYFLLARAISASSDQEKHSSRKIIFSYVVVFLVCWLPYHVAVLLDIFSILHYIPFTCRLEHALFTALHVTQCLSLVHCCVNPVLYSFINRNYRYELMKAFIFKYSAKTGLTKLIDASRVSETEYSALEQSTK
T3 sequence (P48039 whole entry): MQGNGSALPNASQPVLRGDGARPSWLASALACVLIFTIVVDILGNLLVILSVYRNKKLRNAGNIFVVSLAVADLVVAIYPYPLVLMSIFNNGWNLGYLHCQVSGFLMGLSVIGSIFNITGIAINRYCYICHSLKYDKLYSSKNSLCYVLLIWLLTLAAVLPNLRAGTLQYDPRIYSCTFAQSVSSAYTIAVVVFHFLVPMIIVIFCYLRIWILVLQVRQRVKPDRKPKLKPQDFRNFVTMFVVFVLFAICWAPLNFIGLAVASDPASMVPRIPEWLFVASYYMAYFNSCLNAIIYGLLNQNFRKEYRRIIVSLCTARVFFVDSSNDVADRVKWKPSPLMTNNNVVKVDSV
Sequence of G-protein coupled receptor 65 (Homo sapiens) (Q8IYL9 whole entry): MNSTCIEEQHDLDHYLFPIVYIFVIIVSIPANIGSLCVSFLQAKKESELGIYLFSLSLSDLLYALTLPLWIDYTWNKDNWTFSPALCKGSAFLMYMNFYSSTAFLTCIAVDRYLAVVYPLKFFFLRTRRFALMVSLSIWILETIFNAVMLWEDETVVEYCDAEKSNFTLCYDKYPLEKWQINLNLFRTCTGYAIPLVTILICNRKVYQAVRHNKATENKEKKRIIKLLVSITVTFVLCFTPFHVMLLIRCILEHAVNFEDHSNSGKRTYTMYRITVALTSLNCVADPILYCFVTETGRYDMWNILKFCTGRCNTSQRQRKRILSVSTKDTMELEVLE
Sequence of G-prodeshotein coupled receptor 4 (Homo sapiens) (P46093 whole entry, looked up): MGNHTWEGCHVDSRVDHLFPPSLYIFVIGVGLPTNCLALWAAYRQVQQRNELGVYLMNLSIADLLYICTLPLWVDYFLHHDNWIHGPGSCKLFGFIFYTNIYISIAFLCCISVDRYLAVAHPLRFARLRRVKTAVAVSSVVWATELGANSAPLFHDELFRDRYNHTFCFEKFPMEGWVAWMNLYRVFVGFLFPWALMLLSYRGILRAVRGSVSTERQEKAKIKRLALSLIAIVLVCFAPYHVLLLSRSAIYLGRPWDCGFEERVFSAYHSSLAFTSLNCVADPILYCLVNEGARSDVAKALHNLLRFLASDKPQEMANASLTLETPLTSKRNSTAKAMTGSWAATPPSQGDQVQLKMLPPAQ
Sequence of G-protein coupled receptor 68 (Mus musculus) (Q8BFQ3 whole entry): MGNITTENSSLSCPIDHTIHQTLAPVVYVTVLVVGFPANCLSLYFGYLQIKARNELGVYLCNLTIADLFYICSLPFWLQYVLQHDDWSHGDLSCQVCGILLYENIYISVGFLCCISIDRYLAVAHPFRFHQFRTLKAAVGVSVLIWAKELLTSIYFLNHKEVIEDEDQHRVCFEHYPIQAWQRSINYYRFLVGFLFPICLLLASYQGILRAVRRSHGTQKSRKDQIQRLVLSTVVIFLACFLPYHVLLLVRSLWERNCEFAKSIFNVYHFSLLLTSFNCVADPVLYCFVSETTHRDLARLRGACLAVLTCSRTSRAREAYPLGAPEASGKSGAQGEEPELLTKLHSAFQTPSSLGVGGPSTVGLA
T1 sequence (P41595 whole entry): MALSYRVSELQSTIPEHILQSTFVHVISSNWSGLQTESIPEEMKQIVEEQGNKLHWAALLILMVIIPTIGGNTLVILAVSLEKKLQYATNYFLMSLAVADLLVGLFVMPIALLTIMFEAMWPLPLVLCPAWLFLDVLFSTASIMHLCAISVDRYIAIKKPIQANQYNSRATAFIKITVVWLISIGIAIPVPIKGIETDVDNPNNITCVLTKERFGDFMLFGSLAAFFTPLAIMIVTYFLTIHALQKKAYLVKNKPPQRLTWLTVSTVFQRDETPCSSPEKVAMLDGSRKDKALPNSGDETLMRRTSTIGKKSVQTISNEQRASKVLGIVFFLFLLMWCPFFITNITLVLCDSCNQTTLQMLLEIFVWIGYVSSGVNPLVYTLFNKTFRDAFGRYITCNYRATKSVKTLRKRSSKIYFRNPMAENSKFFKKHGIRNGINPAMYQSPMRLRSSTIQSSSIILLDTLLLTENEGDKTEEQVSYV
Sequence of G-protein coupled receptor 68 (Homo sapiens) (Q15743 whole entry): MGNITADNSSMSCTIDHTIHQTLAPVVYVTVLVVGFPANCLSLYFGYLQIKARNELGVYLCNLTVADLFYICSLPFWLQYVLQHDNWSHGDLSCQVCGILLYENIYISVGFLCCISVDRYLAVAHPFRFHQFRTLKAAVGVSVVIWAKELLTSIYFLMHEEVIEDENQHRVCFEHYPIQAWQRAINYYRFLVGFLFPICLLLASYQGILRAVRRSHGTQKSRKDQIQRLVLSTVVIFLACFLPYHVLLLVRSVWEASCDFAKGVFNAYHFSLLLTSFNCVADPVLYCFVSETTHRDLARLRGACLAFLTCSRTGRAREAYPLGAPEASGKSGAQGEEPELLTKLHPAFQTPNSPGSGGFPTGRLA

Row | Compound | log(activity) [1] | pKb [2] | Activity_index [3] | log(activity) [4] | Activity index [3] | log(activity) [5] | log(activity) [6] | Activity index [7] | Activity [8] | further results
1 | COc1cccc(CO)c1-c1nc(N)nc(NCc2ccccc2)n1 | inactive | inactive | inactive | – | – | – | – | – | – | –
2 | Nc1nc(NCCCCc2ccccc2)nc(-c2ccccc2CO)n1 | 0.62 | – | – | 0.21 | 6.35 | 0.91 | 0.08 | 5.89 | – | –
3 | CC(O)c1ccccc1-c1nc(N)nc(NCc2ccccc2)n1 (centres undefined) | inactive | inactive | inactive | inactive | – | – | – | – | – | –
4 | CN(C)c1nc(NCc2ccccc2)nc(-c2ccccc2CO)n1 | inactive | inactive | inactive | inactive | – | – | – | – | inactive | Activity [9]: inactive; Activity [10]: inactive
5 | Cc1ccccc1-c1nc(N)nc(NCc2ccccc2)n1 | inactive | inactive | inactive | inactive | – | – | – | – | – | –
6 | Nc1nc(NCCCc2ccccc2)nc(-c2cc(Cl)ccc2CO)n1 | 1.03 | – | – | 0.01 | 6.38 | 0.99 | 0.13 | 5.98 | – | Activity [11]: inactive; Activity [12]: inactive; Ki ([13]; read-out: Ki): 0.295 µM; Ki ([13]; read-out: pKi (converted)): 0.1 to 0.316 µM; Activity [14]: inactive; Ki [15]: 0.212 µM; Activity [16]: Active; EC50 [17]: 0.69 µM
7 | CNCc1ccccc1-c1nc(N)nc(NCc2ccccc2)n1 | inactive | inactive | inactive | inactive | – | – | – | – | – | –
8 | Nc1nc(NCCc2ccccc2)nc(-c2cc(Cl)ccc2CO)n1 | 1.09 | – | – | 0.03 | 6.26 | 1.06 | 0.13 | 5.92 | – | Activity [11]: inactive; Activity [12]: inactive; Ki ([13]; read-out: Ki): 0.209 µM; Ki ([13]; read-out: pKi (converted)): 0.1 to 0.316 µM; Activity [14]: inactive; Ki [15]: 0.678 µM; Activity [16]: Active; EC50 [17]: 1.7 µM
9 | Nc1nc(NCc2ccccc2)nc(-c2cccc(CO)c2)n1 | inactive | inactive | inactive | inactive | – | – | – | – | inactive | Activity [9]: inactive; Activity [10]: inactive
10 | Nc1nc(NCc2ccc(Oc3ccccc3)cc2)nc(-c2c(F)cccc2CO)n1 | 0.9 | – | – | 0.06 | 6.83 | 1.26 | 0.09 | 6.46 | Dose-dependent effect | Activity [11]: inactive; Activity [12]: inactive; Ki ([13]; read-out: Ki): 0.219 µM; Ki ([13]; read-out: pKi (converted)): 0.1 to 0.316 µM; Activity [14]: inactive; Ki [15]: 0.31 µM; Activity [18]: Active; Activity [19]: Active; EC50 [20]: 0.32 µM; Kd [20]: 5.9 µM; EC50 [21]: 0.54 µM; Kd [21]: 1.1 µM; Emax [22]: 24%; concentration at 0.5 h [23]: > 10 µM; concentration at 0.5 h [24]: > 10 µM; Drug uptake [25]: Active; Drug uptake [26]: Active; Activity [27]: Non-Toxic
11 | Nc1nc(NCc2ccccc2)nc(-c2ccccc2CO)n1 | 0.6 | – | – | 0.36 | 5.31 | 0.8 | 0.04 | 4.97 | Dose-dependent effect | –
12 | CC(=O)c1cccc(-c2nc(N)nc(NCc3ccccc3)n2)c1 | inactive | inactive | inactive | inactive | – | – | – | – | inactive | Activity [9]: inactive; Activity [10]: inactive
13 | CC(=O)c1ccccc1-c1nc(N)nc(NCc2ccccc2)n1 | inactive | inactive | inactive | inactive | – | – | – | – | – | –
14 | Nc1cc(-c2ccccc2CO)nc(NCc2ccccc2)n1 | inactive | inactive | inactive | inactive | – | – | – | – | – | –
15 | Nc1nc(NCc2ccccc2)nc(-c2ccccc2)n1 | inactive | inactive | inactive | inactive | – | – | – | – | – | –
